An excerpt weighted towards active compounds, which were near 1.7% of everything screened.
APOBEC3A inh: APOBEC3A ssDNA deaminase inhibitors, primary screen, selectivity assay for APOBEC3G inhibitor project, biochemical, FAM/TAMRA oligo cleavage fluorescence | DNA dC->dU-editing enzyme APOBEC-3A (Homo sapiens), P31941 | recombinant A3A, FAM/TAMRA ssDNA deamination fluorescence | inhibition, % at 20 µM | hit rate 0.41% among 330,000 | AID 493011, 2011;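 active means at least 40% inhibition at 20 µM here, with at most 30% in a related deaminase screen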;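 further: plate controls were A3A with DMSO for no effect and wells lacking A3A enzyme for full effect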
CAL PDZ FP-1: untagged CAL PDZ binding inhibitors, primary screen, biochemical, fluorescence polarization, HTS. Golgi-associated PDZ and coiled-coil motif-containing protein (Homo sapiens), Q9HD26. purified CAL PDZ, TMR-peptide fluorescence polarization, 1 h. inhibition, % at 24.9 µM. hit rate 0.92% among 300,000. AID 602252, 2012;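 active means mean inhibition of at least 30% with at least half of replicates also reaching 30%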;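 further: 0% = DMSO neutral control and 100% = excess unlabeled competitor peptide PRC23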
C-LANA FP: inhibitors of KSHV C-LANA binding to DNA, primary screen, biochemical, fluorescence polarization, FAM-LBS DNA, MBP-C-LANA, single point; Kaposi's sarcoma herpesvirus LANA C-terminal domain (residues 932-1162) DNA binding; inhibition, % at 9 µM; hit rate 0.078% among 340,000; AID 504423, 2011;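 active means highest replicate inhibition at or above 60% at 9 µM, even if other replicates fall short; inactive means all replicates below 60% inhibition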;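 further: 0% = neutral control wells and 100% = 4 µM acridine orange control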
Keap1-Nrf2 PPI: Keap1-Nrf2 protein-protein interaction inhibitors, primary screen, biochemical, fluorescence polarization, single point; Keap1 Kelch-Nrf2 peptide fluorescence polarization, 1536-well; inhibition, % at 9.4 µM; hit rate 0.15% among 340,000; AID 504523, 2011; in the data active means inhibition above about 12%;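 further: human Keap1 Kelch domain with fluorescein labeled Nrf2 9mer peptide probe; 0% = neutral control wells and 100% = peptide positive control; higher means more block of Keap1 binding to Nrf2 peptide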
APOBEC3G inh: APOBEC3G DNA deaminase inhibitors, primary screen, biochemical, fluorescence, single-stranded DNA substrate, uHTS | DNA dC->dU-editing enzyme APOBEC-3G (Homo sapiens), Q9HC16 | recombinant A3G, ssDNA deamination FAM/TAMRA fluorescence | inhibition, % at 20 µM | hit rate 0.28% among 330,000;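 active means inhibition of at least 40% at 20 µM, with no more than 30% in the related APOBEC3A deaminase screen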;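 further: plate controls were DMSO wells with A3G for no effect and wells lacking A3G enzyme for full effect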
Target sequence (Q9HC16 whole entry, looked up): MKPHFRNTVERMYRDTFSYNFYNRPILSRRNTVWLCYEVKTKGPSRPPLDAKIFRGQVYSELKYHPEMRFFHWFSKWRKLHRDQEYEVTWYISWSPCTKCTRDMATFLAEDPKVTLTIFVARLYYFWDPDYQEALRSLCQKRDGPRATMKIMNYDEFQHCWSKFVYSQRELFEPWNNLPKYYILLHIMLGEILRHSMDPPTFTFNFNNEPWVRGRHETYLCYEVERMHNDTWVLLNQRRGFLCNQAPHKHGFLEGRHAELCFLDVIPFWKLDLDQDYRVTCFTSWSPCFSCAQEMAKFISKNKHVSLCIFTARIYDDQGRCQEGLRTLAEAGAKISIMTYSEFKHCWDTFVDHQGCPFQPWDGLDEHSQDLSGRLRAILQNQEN
CAL PDZ FP-2: CAL PDZ peptide-binding inhibitors, primary screen, biochemical, fluorescence polarization, Cer-tagged CAL PDZ, HTS; Golgi-associated PDZ and coiled-coil motif-containing protein (Homo sapiens), Q9HD26; purified CAL PDZ, TMR-peptide fluorescence polarization, 1 h; inhibition, % at 20 µM; hit rate 0.02% among 330,000; AID 504414, 2011;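 active means highest replicate inhibition of at least 40%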;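 further: plate controls were DMSO neutral control wells for no effect and unlabeled competitor peptide control wells for full effect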
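material = purified tagged CAL PDZ domain construct (CerCALP) | buffer or medium = sodium phosphate/NaCl buffer pH 7.4 with TCEP, IgG, Thesit | reagent = TMR-labelled reporter peptide T*-PRC34 bound in PDZ groove | incubation = 1 h room-temperature incubation prior to read | measured by = fluorescence polarization (mP) | evaluation = percent inhibition from loss of millipolarization | control set = unlabelled peptide and DMSO controls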
* hit, by the source's call; · = not tested or not shown.

SMILES | APOBEC3A inh | CAL PDZ FP-1 | C-LANA FP | Keap1-Nrf2 PPI | APOBEC3G inh | CAL PDZ FP-2
C/C(CC(=O)Nc1ccc2c(c1)OCCO2)=N\NC(=O)COc1ccc(C)cc1 | -1.5 | -1.3 | -2.2 | 1.4 | -5.8 | -0.8
O=C(c1ccc(S(=O)(=O)N2CCCC2)cc1)N1CCCCCC1 | -2.2 | 66.9* | -0.8 | -1.1 | -6.7 | -1.3
CCc1nnc(NC(=O)CN2CCN(c3ccccc3F)CC2)s1 | -5.5 | 40.6* | -1.1 | -3.1 | -18.0 | 0.1
CC1(c2ccccc2)NC(=O)N(CC(=O)N2CCN(S(=O)(=O)c3cccs3)CC2)C1=O (centres undefined) | -3.6 | -7.1 | 0.0 | -2.5 | -9.2 | -3.2
CCc1cc(=O)oc2cc(C)c(CN3CCCCC3)c(O)c12 | · | -1.1 | 1.7 | -4.5 | · | -0.5
COc1ccc(C2(C)NC(=O)N(CC(=O)Nc3ccc4ccccc4c3)C2=O)cc1OC (centres undefined) | -4.7 | -0.1 | -2.4 | -3.4 | -8.3 | -2.9
O=C([C@H](Cc1ccccc1)NS(=O)(=O)c1ccc(Cl)cc1)N1CC[C@@]2(O)CCCC[C@H]2C1 | -2.4 | -6.3 | 1.9 | -3.5 | -4.8 | -1.7
CC(C)C[C@H](NC(=O)N1CCN(c2ccccc2)CC1)C(=O)O | -6.3 | 7.3 | 1.0 | 0.5 | -6.1 | -1.8
Cn1c(-c2ccc(=O)[nH]c2)nc2ccccc21 | 2.5 | 3.9 | -0.6 | 2.2 | 3.2 | -0.4
CSCCC(NC(N)=O)C(=O)NCc1ccccc1Cl (centres undefined) | 1.7 | 38.2* | 0.2 | 4.3 | 1.9 | ·
N#Cc1ccc(NC(=O)NN2CCCCCC2)cc1 | · | 82.2* | 2.5 | 4.3 | · | -0.3
O=C(NCCCN1CCCC(O)C1)c1cc(COc2ccc(F)cc2F)on1 (centres undefined) | -5.1 | 2.5 | 0.5 | -3.8 | -5.7 | -0.5
CN(C)c1cccc(C(=O)NNC(=O)/C=C/c2cccs2)c1 | -6.5 | 77.1* | -0.3 | -0.5 | -6.5 | 1.2
COc1ccc(C=NNC(=S)NN=Cc2ccc(OC)c(OC)c2)cc1OC | · | 0.3 | 0.2 | 0.6 | · | -0.4
CC1CCN(C(=O)COC(=O)c2cc(Cl)c3c(c2)OCO3)CC1 | 4.7 | 1.9 | -1.6 | -4.9 | -1.3 | -2.7
CCCCC(=O)Nc1nc2c(OC)ccc(OC)c2s1 | 2.5 | · | 0.6 | -6.1 | 6.2 | -0.6
CC(C)C(NC(=O)c1ccccc1NC(=O)c1ccccc1)C(=O)NNC(=O)c1ccncc1 (centres undefined) | -3.1 | -0.3 | 0.7 | -1.7 | -4.4 | -2.6
O=C(NC(=O)N1CCN(c2ccc([N+](=O)[O-])cn2)CC1)c1ccccc1F | 2.5 | · | -0.6 | -3.4 | -3.0 | 0.1
O=C1CC(=O)N(Cc2ccco2)C(=S)N1 | 99.2 | -2.2 | 71.1* | 3.4 | 93.5 | -1.2
CC(C)NC(=O)NC(=O)COC(=O)c1ccc([N+](=O)[O-])cc1Cl | 1.7 | · | -1.8 | 0.3 | 9.0 | -0.4
N#C/C(=C\c1ccc(O)c(O)c1)C(=O)c1ccc(O)c(O)c1 | 2.2 | -7.3 | 68.9* | -22.7 | -4.2 | 0.2
COC(=O)c1sccc1NC(=O)CC1NCCNC1=O (centres undefined) | 0.0 | 129.6* | 1.5 | 1.3 | -1.6 | -1.0
CC1CCN(C(=O)c2ccc(S(=O)(=O)N3CCCCCC3)cc2)CC1 | 0.7 | -2.7 | -0.3 | -6.5 | -3.6 | 1.1
CCN(CC)c1ccc(NC(=O)c2ccccc2Br)cc1S(=O)(=O)Nc1ccccc1OC | 6.0 | -7.0 | 0.4 | 3.2 | 34.5 | -0.7

From PubChem BioAssay
